Source: PubChem BioAssay (The Scripps Research Institute Molecular Screening Center)
TAAR1 agonist = agonists of human TAAR1. 0.99% of 360,000 active. CHO RD-HGA16 TAAR1, Fluo-8 calcium fluorescence; vehicle wells 0%, saturating PEA agonist 100%. activation, % at 3 µM;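 active means activation above the mean activation of all test compounds in the run plus 3 SD, cut at about 38% in these data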
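Assay system – CHO-derived RD-HGA16 cells with stable Gα16 and human TAAR1 · Compound dosing – one-point dosing at 3 µM (nominal) · Incubation – 17-24 h seeding, 75 min 37 °C dye, 30 min RT · Measured by – kinetic Fluo-8 calcium fluorescence · Control set – DMSO vehicle as 0%, PEA at EC100 as 100% · Repeats – single well for each compound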
CHO parental Ca = signal in parental CHO cells, OX1R antagonist counter-screen; parental CHO-K1, ATP-induced calcium, Fluo-8 fluorescence; inhibition, % at 5.6 µM; 0.63% of 330,000 active; AID 463079;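 active means inhibition above that plate's mean sample inhibition plus 3 SD, cut at about 26% in these data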;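 further: 0% = ATP-challenged DMSO wells and 100% = DMSO wells without ATP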
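Material: parental CHO cells / Compound: single nominal dose of 5.6 µM per compound / Signal: Fluo-8 fluorescence / Replicates: singlicate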
OX1R antag-1 = antagonists of human orexin 1 receptor (OX1R); O43613; OX1R-expressing cells, FRET antagonist read-out; inhibition, % at 6.6 µM; 1.8% of 330,000 active; AID 485270; in the data active means inhibition mostly above about 38%, no sharp cut-off; inactive means mostly below about 40%;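 further: 0% = agonist challenge alone and 100% = reference antagonist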
Target sequence (O43613 whole entry, looked up): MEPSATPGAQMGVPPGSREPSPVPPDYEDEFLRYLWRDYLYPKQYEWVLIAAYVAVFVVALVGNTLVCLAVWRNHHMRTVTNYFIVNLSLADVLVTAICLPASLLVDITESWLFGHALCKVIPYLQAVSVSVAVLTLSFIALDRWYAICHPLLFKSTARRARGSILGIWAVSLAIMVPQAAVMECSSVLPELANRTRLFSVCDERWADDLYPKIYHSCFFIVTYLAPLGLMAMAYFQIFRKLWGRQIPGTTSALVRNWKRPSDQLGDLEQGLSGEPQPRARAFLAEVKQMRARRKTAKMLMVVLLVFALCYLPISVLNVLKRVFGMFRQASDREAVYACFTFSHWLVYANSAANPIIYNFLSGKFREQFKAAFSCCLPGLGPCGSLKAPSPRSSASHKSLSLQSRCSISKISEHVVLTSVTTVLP
GPR7 antag = antagonists of human GPR7 (neuropeptides B/W receptor 1). inhibition, % at 4.4 µM. GPR7-expressing cells, fluorescence antagonist assay. 1.1% of 290,000 active. P48145; in the data active means inhibition above about 16%, passing the limit was not always enough;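 further: cells stimulated with the agonist NPW; 0% = agonist with vehicle and 100% = vehicle without agonist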
Target sequence (P48145 whole entry, looked up): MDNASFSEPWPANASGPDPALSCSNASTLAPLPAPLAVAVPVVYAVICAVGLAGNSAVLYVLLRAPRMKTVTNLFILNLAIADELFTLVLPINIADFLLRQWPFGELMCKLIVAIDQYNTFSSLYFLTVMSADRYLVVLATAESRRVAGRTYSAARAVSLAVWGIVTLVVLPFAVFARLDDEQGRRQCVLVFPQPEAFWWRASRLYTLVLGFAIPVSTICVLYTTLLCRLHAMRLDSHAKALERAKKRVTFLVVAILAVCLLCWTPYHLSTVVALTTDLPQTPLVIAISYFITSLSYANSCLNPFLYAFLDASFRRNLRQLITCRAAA
TAAR1 antag = human TAAR1 antagonism; Q96RJ0; CHO RD-HGA16 TAAR1, Fluo-8 calcium fluorescence, antagonist; inhibition, % at 3 µM; 1.5% of 360,000 active; AID 624466;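 active means inhibition above a per-plate cutoff, the mean inhibition of test compounds on that plate plus 3 SD, cut at about 49% in these data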;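 further: 0% = DMSO plus EC80 beta-PEA response and 100% = DMSO alone without agonist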
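Test system: RD-HGA16 CHO cells with stable hTAAR1 and Gα16 / Probe or stimulus: EC80 β-phenethylamine stimulus / Times: seeding 17-24 h prior, 75-min 37 °C, 30-min RT dye loading / Detection: Fluo-8 calcium-sensitive fluorescence / Read-out basis: % inhibition scaled between DMSO and EC80 PEA controls / Repeats: singlicate, one well per test compound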
OX1R antag-2 = human HCRTR1 antagonism. CHO/OX1R cells, Fluo-8 calcium fluorescence, orexin A. 0.43% of 330,000 active. inhibition, % at 5 µM;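 active means inhibition above its plate's threshold, mean inhibition of all tested compounds on the plate plus 3 SD, cut at about 37% in these data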;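 further: 0% = orexin A challenge wells and 100% = SB-334867-A antagonist wells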
TAAR1 ag conf = confirmation of human TAAR1 agonists. shares compounds with TAAR1 agonist. CHO RD-HGA16 TAAR1, Fluo-8 calcium fluorescence; scaled: DMSO 0%, maximal phenethylamine 100%. activation, % at 3 µM. 82% of 2,400 active;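 active means activation above a cutoff set at the run's mean compound activation plus 3 SD, cut at about 39% in these data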
Ga16 ag counter = nonselective agonism, TAAR1 counter-screen; activation, % at 3 µM; shares compounds with TAAR1 agonist; AID 651787; CHO-Ga16 parental, Fluo-8 calcium fluorescence; normalized to maximal ATP response, DMSO zero; 50% of 2,400 active;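 active means activation above the run cutoff, the mean activation over all tested wells plus 3 SD, cut at about 12% in these data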;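 further: 0% = DMSO wells and 100% = maximal ATP response on the peak over basal ratio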
TAAR1 desens = TAAR1 response desensitization, agonist counter-screen | shares compounds with TAAR1 agonist | 46% of 2,400 active | AID 651951 | inhibition, % at 3 µM | CHO RD-HGA16 hTAAR1, Fluo-8 calcium, beta-PEA response inhibition;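 active means inhibition above the run cutoff, the mean inhibition of all test compounds plus 3 SD, cut at about 49% in these data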;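 further: beta-PEA stimulus applied at its EC80; loss of beta-PEA calcium signal after compound pretreatment read as receptor desensitization; 0% = DMSO with beta-PEA at EC80 and 100% = DMSO alone without agonist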
Ga16 nonsel ant = counter-screen for TAAR1 agonists: nonselective Ga16 antagonists; shares compounds with TAAR1 agonist; CHO-Ga16 ATP-induced calcium, Fluo-8 fluorescence; inhibition, % at 3 µM; 39% of 2,400 active; AID 651952;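 active means inhibition above the plate's mean compound inhibition plus 3 SD, computed per plate, cut at about 22% in these data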;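 further: 0% = EC80 ATP with DMSO and 100% = DMSO wells without ATP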
* = called active by the depositor; · = not tested or not shown. The list is not random: actives were taken first. Their share in the collection is about 4.6%.

SMILES	TAAR1 agonist	CHO parental Ca	OX1R antag-1	GPR7 antag	TAAR1 antag	OX1R antag-2	TAAR1 ag conf	Ga16 ag counter	TAAR1 desens	Ga16 nonsel ant
Cc1ccc2[nH]c(=O)c(CN(CCc3ccccc3)C(c3nnnn3Cc3ccco3)C(C)C)cc2c1 (stereo not drawn)	71.3*	-4.4	25.2	-13.2	3.1	-28.8	61.5*	0.0	18.2	6.5
O=C(COC(=O)/C=C/c1cccc(C(F)(F)F)c1)Nc1cccc(S(=O)(=O)NC2=NCCC2)c1	0.8	·	·	·	8.3	·	·	·	·	·
C[N+](=O)C1C(=O)Nc2ccccc21 (stereo not drawn)	8.2	·	·	·	-19.2	·	·	·	·	·
CCOC(=O)C1=NN(C(=O)c2ccc(C)cc2)C(O)(c2ccc(Cl)cc2)C1 (stereo not drawn)	115.7*	-11.7	14.7	6.2	72.8*	-9.1	69.4*	78.7*	31.9	41.5*
O=C(CNC(=O)c1cccc(F)c1)N/N=C/C=C/c1ccccc1	·	-14.3	5.6	-10.2	·	-17.1	·	-0.7	·	5.4
Cc1ccc(NC(=O)c2cccc(-n3cnnn3)c2)cc1Cl	34.2	-15.2	-3.2	·	0.5	-6.8	·	·	·	·
CCCCN(C(=O)c1ccc(C#N)cc1)c1c(N)n(CCC)c(=O)[nH]c1=O	-0.6	-0.8	-3.2	-6.3	-1.4	-13.3	·	·	·	·
CCCn1c(NC(=O)C2COc3ccccc3O2)nc2ccccc21 (stereo not drawn)	50.9*	-16.3	21.3	0.6	48.7*	-17.9	6.8	2.4	8.1	17.6
CCc1nc2ccc(C(=O)Nc3cccc(OCC(=O)N(C)C)c3)cn2c1N(C)C(=O)c1ccncc1	-0.1	·	·	·	-9.4	·	·	·	·	·
CN(CCc1ccccn1)C(=O)Nc1ccc(Cl)cc1	9.8	-2.4	5.6	9.2	10.4	0.6	·	·	·	·
COc1cccc(C(=O)Nc2ccc(NC(C)=O)cc2)c1	3.4	-2.2	3.2	-3.0	3.9	3.6	·	·	·	·
CS(=O)(=O)c1cccc(NC(=O)c2ccc(Cl)c(Cl)c2)c1	87.5*	-14.9	-5.6	-1.0	25.5	-4.0	60.1*	42.7*	47.7	28.3*
Nn1c(SCC(=O)Nc2ccccc2Oc2ccccc2)nnc1C1CC1	-0.3	·	·	·	-24.5	·	·	·	·	·
COc1ccc(NC(=O)Cn2nnc(-c3ccccc3F)n2)cc1Cl	56.6*	-2.0	13.0	-8.3	37.7	-9.5	18.5	1.6	9.3	18.4
CCOC(=O)C(NCCc1ccccc1)(NC(=O)CC)C(F)(F)F (stereo not drawn)	94.2*	-10.3	28.1	-5.7	51.6*	10.3	97.8*	4.7	80.0*	-2.4
NNC(=O)c1ccc(COc2ccc3ccccc3c2)cc1	72.0*	-4.3	-10.8	-8.8	-12.2	-2.4	92.9*	50.9*	48.8*	22.6*
O=C(CCSc1nnc(-c2ccncc2)o1)Nc1ccc(Cl)cc1	40.1*	-1.7	1.0	-3.0	-15.1	-7.8	40.0*	4.0	8.3	14.7
CCOC(=O)C(NCCc1ccccc1F)(NC(=O)CC)C(F)(F)F (stereo not drawn)	·	-8.7	10.4	-7.9	·	7.4	·	6.1	·	7.6
O=C(O)c1ccc(-c2sc(Nc3ccccc3)n[n+]2-c2ccc(F)cc2)cc1	·	-11.8	5.3	1.5	·	8.4	·	·	·	·
CCCCOc1ccccc1C(=O)NNC(=S)NC(=O)c1ccccc1[N+](=O)[O-]	85.3*	-8.6	14.4	-3.1	34.4	-1.4	42.9*	42.6*	36.8	40.6*
CC(C(=O)N1CCc2ccccc2C1)N(c1ccccc1)S(C)(=O)=O (stereo not drawn)	4.1	-16.9	4.2	-0.1	-3.4	-19.5	·	·	·	·
COc1cccc(CNC(=O)[C@H]2CCCN2C(=O)[C@H]2CCCN2C(=O)c2ccccc2C(F)(F)F)c1	-0.1	·	·	·	-12.3	·	·	·	·	·
COc1cccc(-c2c(C(=O)N/N=C/c3ccsc3)nnn2-c2nonc2N)c1	128.8*	-9.3	26.2	-11.8	31.8	-28.5	145.0*	105.8*	72.2*	29.1*
Cc1cc2c(c(C)c1Cl)C(c1ccc3c(c1)OCO3)CC(=O)O2 (stereo not drawn)	6.2	9.4	13.9	·	38.0	6.5	·	·	·	·
CCOC(=O)C1CCN(c2nc(-c3ccccc3)nc3c2oc2ccccc23)CC1	-0.5	-10.8	19.5	-4.1	-29.9	-31.0	·	·	·	·
SMILES	TAAR1 agonist	CHO parental Ca	OX1R antag-1	GPR7 antag	TAAR1 antag	OX1R antag-2	TAAR1 ag conf	Ga16 ag counter	TAAR1 desens	Ga16 nonsel ant
Cc1cccc(C(=O)NC(=S)NNC(=O)COc2c(C)cccc2C)c1	126.3*	1.2	8.9	3.9	90.3*	-15.3	142.9*	118.9*	96.5*	63.2*
CN(C(=O)COC(=O)c1c2c(nc3ccccc13)/C(=C/c1cccc([N+](=O)[O-])c1)CCC2)C1CCS(=O)(=O)C1 (stereo not drawn)	2.5	13.4	14.2	-5.1	12.5	8.4	·	·	·	·
CCOc1cccc(-c2c(C(=O)N/N=C/c3ccc(Br)cc3)nnn2-c2nonc2N)c1	101.6*	-11.2	1.0	-1.8	37.4	-17.1	97.2*	81.9*	57.8*	47.9*
N=C(N)SCc1ccc(Cl)cc1Cl	58.1*	-3.5	3.5	3.6	31.8	6.7	86.8*	18.7*	60.3*	14.6
COc1ccc(C(=O)CC(=O)C(=O)Nc2ccccc2C(F)(F)F)cc1	93.8*	-20.1	-7.5	-16.5	73.3*	-9.7	132.2*	119.9*	86.7*	76.6*
O=c1oc2ccccc2c(NCCc2ccccc2)c1[N+](=O)[O-]	63.4*	-6.3	34.5	12.4	17.5	-15.0	70.5*	9.5	12.9	6.4
COc1ccc2cc(C(c3nnnn3CCc3ccccc3)N3CCCC(C)C3)c(=O)[nH]c2c1 (stereo not drawn)	53.9*	-2.6	13.1	-5.1	30.4	-21.9	58.5*	2.8	18.0	14.0
Cn1cc(CN2CCCC(C(=O)Nc3cccc(-c4cc5ccccc5[nH]4)c3)C2)cn1 (stereo not drawn)	26.3	-5.8	17.1	15.5	12.9	-8.1	·	·	·	·
